Experiment [1] addresses T1, Topoisomerase I (Bos taurus) (UniProt Q2HPH0).
T1 sequence (whole entry): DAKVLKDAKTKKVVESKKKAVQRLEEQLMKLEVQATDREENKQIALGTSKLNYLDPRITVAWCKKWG
Kind of experiment: Inhibition of calf thymus topoisomerase 1 assessed as suppression of relaxation of supercoiled pBR322 DNA at 100 uM incubated for 0.5 hrs by bromophenol blue and xylene cyanol FF staining based electrophoresis method. The gist of the method: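 Calf thymus Topo I with supercoiled pBR322 DNA and 100 μM compound, 37 °C for 0.5 h. Stopped with dye solution (bromophenol blue, xylene cyanol FF, glycerol). 1% agarose, 0.66 h in 1× TAE, then 5 μg mL-1 EB staining 0.5 h and UV imaging. Inhibition judged from supercoiled DNA remaining; camptothecin as control.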

Experiment [2] relates to DNA topoisomerase I (Bos taurus). Kind of experiment: Induction of DNA intercalation assessed as reduction in topoisomerase 1-mediated DNA relaxation at 100 uM using supercoiled pBR322 DNA incubated for 0.5 hrs in presence of calf thymus topoisomerase 1 by electrophoresis method.
Experiment [3] has as its target T1, Topoisomerase I (Bos taurus). Kind of experiment: Inhibition of calf thymus topoisomerase 1 assessed as increase in nicked DNA at 10 uM using supercoiled pBR322 DNA incubated for 0.5 hrs by ethidium bromide staining based DNA-cleavage assay.
Experiment [4] shares this target. Put plainly: Inhibition of calf thymus topoisomerase 1 assessed as increase in nicked DNA at 50 uM using supercoiled pBR322 DNA incubated for 0.5 hrs by ethidium bromide staining based DNA-cleavage assay. In short, it runs like this:
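Reaction: 20 units Topo I, 0.5 μg supercoiled pBR322 DNA, 50 or 100 μM compound in 40 μL Topo I buffer, 37 °C for 0.5 h. Terminated with 1% SDS, proteinase K 0.8 mg mL-1 at 50 °C for 10 min. Electrophoresis 60 V, 25 °C, 0.5 h, EB soak 0.5 μg mL-1, second run 0.5 h. Read-out: nicked versus other band intensities, UV.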

The target is the same in experiment [5]. Kind of experiment: Potency index, ratio of enzyme inhibition of securinine to enzyme inhibition of test compound for inhibition of calf thymus topoisomerase 1 assessed as suppression of relaxation of supercoiled pBR322 DNA at 100 uM incubated for 0.5 hrs by bromophenol blue and xylene cyanol FF staining based electrophoresis method.
For experiment [6] the target is unchanged. Kind of experiment: Inhibition of calf thymus topoisomerase 1 assessed as reduction in topo1/DNA complex formation at 50 to 400 uM pre-incubated for 0.33 hrs before addition of supercoiled pBR322 DNA substrate by EMSA. The gist of the method: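 BSA added to Topo I buffer, then four units calf thymus Topo I and compound (50, 100, 200 or 400 μM), standing 0.33 h. 0.1 μg pBR322 DNA added, 37 °C for 0.5 h. Electrophoresis at 1 V cm-1, 4 °C, 8 h on 1% gel containing EB; bands under UV.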
(In general: In EMSA bound probe runs differently from free probe, usually more slowly.)

Calls of active or inactive are those of the source. The rule behind the calls is not given here.

As to `CCCN(C(=O)Cc1cccc(CC(=O)N(CCC)[C@H]2CC3=CC(=O)O[C@@]34C[C@@H]2N2CCCCC24)c1)C1CC2=CC(=O)O[C@@]23C[C@@H]1N1CCCCC13` (single isomer, unassigned), the inhibition entry in experiment [1] is “Active”. Moreover, in experiment [2], the result was inactive.
The like results for `CCCN(C(=O)c1ccccc1C(=O)N(CCC)[C@H]1CC2=CC(=O)O[C@@]23C[C@@H]1N1CCCCC13)C1CC2=CC(=O)O[C@@]23C[C@@H]1N1CCCC[C@@H]13` (single isomer, unassigned) were, in that order, “Active” and “inactive”.
With `O=C1C=C2C=C[C@@H]3C[C@@]2(O1)[C@H]1CCCCN31`, the inhibition result in experiment [1] was “Active”.
For the compound `CCCN(C(=O)CCCCC(=O)N(CCC)[C@H]1CC2=CC(=O)O[C@@]23C[C@@H]1N1CCCC[C@@H]13)[C@@H]1CC2=CC(=O)O[C@@]23C[C@@H]1N1CCCC[C@@H]13`, the inhibition result in experiment [3] and in experiment [4] was “inactive” throughout. Besides, in experiment [1], the inhibition entry was “Active”.
On to `CCCN(C(=O)c1ccccc1)[C@H]1CC2=CC(=O)O[C@@]23C[C@@H]1N1CCCC[C@@H]13`, for which the inhibition result in experiment [3] and in experiment [4] was “inactive” throughout. Moreover, the inhibition result in experiment [1] was “Active”.
With `CCCN(C(=O)Cc1ccc(CC(=O)N(CCC)[C@H]2CC3=CC(=O)O[C@@]34C[C@@H]2N2CCCC[C@@H]24)cc1)[C@@H]1CC2=CC(=O)O[C@@]23C[C@@H]1N1CCCC[C@@H]13`, the inhibition result in experiment [1] was “Active”. The result in experiment [2] was inactive.
Consider `CCCN(C(=O)c1cccc(C(=O)N(CCC)[C@H]2CC3=CC(=O)O[C@@]34C[C@@H]2N2CCCCC24)c1)C1CC2=CC(=O)O[C@@]23C[C@@H]1N1CCCC[C@@H]13` (single isomer, unassigned), for which, in experiment [5], the Ratio was 3. Besides, the inhibition entry in experiment [3] and in experiment [1] was “Active” throughout. In addition, the inhibition result in experiment [6] is “Dose-dependent effect”. The result in experiment [2] was inactive.
Consider `CCCN(C(=O)CCCC(=O)N(CCC)[C@H]1CC2=CC(=O)O[C@@]23C[C@@H]1N1CCCC[C@@H]13)[C@@H]1CC2=CC(=O)O[C@@]23C[C@@H]1N1CCCC[C@@H]13`, for which, in experiment [1], the inhibition entry is “Active”.
On to `CCCN(C(=O)c1ccc(C(=O)N(CCC)[C@H]2CC3=CC(=O)O[C@@]34C[C@@H]2N2CCCCC24)cc1)C1CC2=CC(=O)O[C@@]23C[C@@H]1N1CCCC[C@@H]13` (single isomer, unassigned), for which the inhibition entry in experiment [1] is “Active”. In experiment [2], the outcome was inactive.
Regarding `CCCN(C(=O)[C@H]1CCCC[C@H]1C(=O)N(CCC)[C@H]1CC2=CC(=O)O[C@@]23C[C@@H]1N1CCCC[C@@H]13)[C@@H]1CC2=CC(=O)O[C@@]23C[C@@H]1N1CCCC[C@@H]13`, in experiment [1], the inhibition result was “Active”.
Regarding `CCCN(C(=O)Cc1ccccc1CC(=O)N(CCC)[C@H]1CC2=CC(=O)O[C@@]23C[C@@H]1N1CCCC[C@@H]13)[C@@H]1CC2=CC(=O)O[C@@]23C[C@@H]1N1CCCC[C@@H]13`, the inhibition result in experiment [1] is “Active”. For the same compound, the result in experiment [2] was inactive.
`CCCN(C(=O)[C@H]1CCC[C@@H](C(=O)N(CCC)[C@H]2CC3=CC(=O)O[C@@]34C[C@@H]2N2CCCC[C@@H]24)C1)[C@@H]1CC2=CC(=O)O[C@@]23C[C@@H]1N1CCCC[C@@H]13`: the inhibition result in experiment [3] and in experiment [4] was “inactive” throughout. In addition, the inhibition result in experiment [1] was “Active”.
`CC[C@@]1(O)C(=O)OCc2c1cc1n(c2=O)Cc2cc3ccccc3nc2-1`: the inhibition result in experiment [3], in experiment [1] and in experiment [4] was “Active” in each case.
Regarding `CCCN(C(=O)[C@H]1CC[C@H](C(=O)N(CCC)[C@H]2CC3=CC(=O)O[C@@]34C[C@@H]2N2CCCC[C@@H]24)CC1)[C@@H]1CC2=CC(=O)O[C@@]23C[C@@H]1N1CCCC[C@@H]13`, in experiment [1], the inhibition entry was “Active”.

The values above are taken from ChEMBL document CHEMBL4138059, “Novel bivalent securinine mimetics as topoisomerase I inhibitors” (Medchemcomm, 2017).
